# Shown is part of a subset that was picked to be rich in hits.
# HSF1 activator – increases HSF-1 driven luciferase reporter signal; NIH3T3-HGL HSF-1 luciferase reporter, MG132, 8 h; 100% = twice DMSO control signal; activation, % at 9 µM; 300,000 tested, 1.7% active; AID 504408;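 active = mean replicate activation of at least 50% with a set share of replicates each reaching 50%; inconclusive = only one of those two conditions met; inactive = mean below 50% and too few replicates reaching it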;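 also: 0% = median of the neutral control wells and 100% = twice that signal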
# T cruzi inh – T. cruzi replication inhibition. T. cruzi beta-gal in NIH3T3, luminescence, 90 h. inhibition, % (test concentration not listed). 300,000 tested, 1.4% active. AID 1885;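 active = mean inhibition across valid replicates above about 55%, limit read from the data; inconclusive = mean below that limit but half or more replicates reach it; inactive = mean below it, under half of replicates reach it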;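 also: signal also drops with host cell toxicity which is not excluded here; 0% = plate median of DMSO wells and 100% = zero luminescence signal; higher percent means less beta-gal luminescence so fewer parasites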
#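 Incubation – ≥90 h infection period, 3 h prior cell attachment · System – NIH/3T3 fibroblasts plus reporter T. cruzi · Doses – compound pinned at 50 nL/well, DMSO · Read-out basis – percent inhibition of parasite-derived β-gal signal · Signal – luminescent β-galactosidase signal after 60 min lysis · Also added – 5000 T. cruzi trypomastigotes/well · Medium – Low-serum DMEM with 2% FBS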
# Hsp70 activator – switches on Hsp70 transcription | 200,000 tested, 0.04% active | activation, % at 10 µM | HeLa Hsp70 promoter luciferase reporter, luminescence; scaled: vehicle 0, proteasome-inhibitor control 100%;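 active = activation above the mean across all tested compounds plus 3 SD, cutoff set per campaign, cut at about 5.5% in these data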;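 also: 100% = MG132 at 30 µM as the positive control and 0% = DMSO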
# L major viab – Leishmania major promastigote growth inhibition; 200,000 tested, 9% active; Leishmania major promastigotes, resazurin fluorescence viability; inhibition, % at 10 µM; AID 1063; in the data active = inhibition above about 50%;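 also: promastigotes grown with compound for 44 hours at 28 °C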
# HSF1 inhib – HSF1 inhibition; activity change, negative = inhibition, % at 7.5 µM (by protocol); 300,000 tested, 0.77% active; NIH3T3-HGL HSE-luciferase, MG132-induced, luminescence 8 h; hits give low values;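 active = more than half of replicate wells show activity change below -50%, luminescence cut by over half; inconclusive = some wells, but at most half, below -50%; inactive = no replicate well below -50%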;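 also: luciferase reports HSF-1 transcriptional activity via heat shock element; 0% = median of DMSO wells and -100% = zero luminescence signal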
# Numbers without * were called inactive; ? = inconclusive; . = no result shown.
SMILES,HSF1 activator,T cruzi inh,Hsp70 activator,L major viab,HSF1 inhib
Cn1cnc2cc(NCc3ccc(Cl)cc3)ccc21,66.4*,-9.4,.,.,63.1
O=C(Nc1ccc(NC(=O)C2CCCCC2)nc1)c1cccs1,15.2,0.6,0.0,98.6*,11.4
CCc1ccc(NC(=O)CSc2nnc(-c3cnccn3)n2C)cc1,11.4,0.6,.,.,1.5
CC(NC(=O)c1ccccc1)c1nnc(SCC(=O)Nc2nnc(C3CC3)s2)n1C (stereo not given),-3.3,-7.4,.,.,-3.1
O=c1c2ccccc2nc(N/N=C/c2c(O)ccc3ccccc23)n1O,1.3,-10.2,-0.3,99.9*,4.6
CC1C(=O)N2CCCc3cc(S(=O)(=O)N4CCN(c5ccc(F)cc5)CC4)cc1c32 (stereo not given),15.5,9.8,.,.,3.3
Cc1cc(F)c(F)c(C(=O)N2CCOCC2)c1Cl,61.8*,-8.1,-0.2,-5.3,15.9
COC(=O)C1=NN(C(=O)c2ccc(Cl)cc2)C(O)(c2ccccc2)C1 (stereo not given),141.9*,-17.4,0.1,-11.2,88.0
CCN1CCN(C(=O)CCc2nnc(CCc3c[nH]c4ccccc34)o2)[C@@H](C)C1=O,1.9,-6.2,.,.,-4.1
CC(NC(=O)C(C)N1C(=O)C2C3CC(C(Br)C3Br)C2C1=O)c1ccccc1 (stereo not given),28.4,-7.5,-0.4,82.4*,-0.1
CC1CCCCN1C(=O)C(=O)c1cn(CC(=O)N2CCCCCC2)c2ccccc12 (stereo not given),-6.8,64.2*,.,.,-7.0
COc1ccccc1N/C=C1/Sc2cc(Cl)ccc2NC1=O,22.4,9.9,-0.2,25.1,13.2
Cc1cc(C)n2nc(CNS(=O)(=O)c3ccc(F)c(C)c3)nc2n1,14.5,-17.5,.,.,7.3
COc1ccccc1CNC(=O)CSc1nc(-c2ccccc2)cn1N,41.6,-3.0,-0.1,8.8,27.0
Cc1cccc(-c2ncc(CN3CCN(C4CCCC4)C(CCO)C3)cn2)c1 (stereo not given),-7.9,21.3,-0.5,63.6*,-8.9
CCOc1cc(C2C(C#N)=C(N)OC(C)=C2C(C)=O)c(Br)c(Br)c1OC(C)C (stereo not given),21.9,10.3,-0.1,63.8*,18.1
CC(=O)N=c1sccn1CC(O)c1ccc(Br)cc1 (stereo not given),17.7,-10.8,.,.,-2.0
Fc1ccc(NC(=S)N2CCn3cccc3C2c2cccnc2)cc1 (stereo not given),7.9,71.1*,0.1,91.1*,5.9
CC1CCN(C(=O)CSc2nc3c(cnn3-c3ccccc3)c(=O)[nH]2)CC1,-1.3,8.7,-0.1,-1.2,0.0
Cc1cc(C)c(C(=O)/C=C/c2ccc(C(C)C)cc2)c(=O)[nH]1,28.6,16.1,-0.6,84.2*,12.2
COc1ccc(NC(=O)CSc2n[nH]c(CNc3cccc(C)c3)n2)cc1,7.8,-8.1,.,.,-4.8
COc1ccc2c(c1)CC/C(=C\c1ccc(C)o1)C2=O,43.7,4.1,.,.,24.4
Cc1onc(-c2ccccc2)c1C(=O)NC(=S)NNC(=O)c1ccc(O)cc1O,1.1,-31.0,-0.4,91.9*,-2.6
Cc1cc(=O)oc2c3c(cc(OCC(=O)NCCCn4ccnc4)c12)OC(C)(C)CC3,-1.3,10.9,.,.,-2.1
Clc1ccc(-c2cn(-c3ccccc3)c3[n+]2CCS3)cc1,-12.3,41.4,-0.4,69.8*,-1.5
SMILES,HSF1 activator,T cruzi inh,Hsp70 activator,L major viab,HSF1 inhib
CCOC(=O)N1CCN(S(=O)(=O)c2ccc(C(=O)N(CCN(C)C)c3nc4ccc(Cl)cc4s3)cc2)CC1,1.4,75.6*,.,.,2.1
CCOC(=O)CSc1cc(C(F)(F)F)nc(-c2ccccn2)n1,17.5,-9.0,0.1,-0.9,1.4
Cc1cccc(NC(=O)CCC(=O)N/N=C/c2ccco2)c1,-2.4,-33.6,-0.2,-6.7,-3.2
CC(C)(C)NC(=S)NC(=O)C12CC3CCC(CC(C3)C1)C2,-0.3,28.8,0.2,6.7,-2.5
N#Cc1cnn(-c2nc(SCc3ccccc3)nc3sc4c(c23)CCCC4)c1N,8.9,59.6*,-0.2,35.9,6.0
CCOc1cccc2sc(Nc3nc4ccc(NC(C)=O)cc4s3)nc12,17.7,56.6*,-0.4,80.2*,26.1
CC(C)(CNS(=O)(=O)c1ccc(Cl)cc1)N1CCCCC1,1.9,14.5,-0.1,81.3*,-4.4
Cc1cccc(C=Nc2ccc3c4c(cccc24)CC3)c1O,34.1,-9.0,-0.2,3.6,11.6
O=C(CCCn1c(=S)[nH]c2cc3c(cc2c1=O)OCO3)NCc1ccco1,54.8*,-20.5,-0.4,17.0,4.6
CN(C)CCCN(C(=O)c1ccc2c(c1)CCCC2)c1nc2c(F)cccc2s1,18.4,58.2*,-0.1,28.6,15.6
C=CCNCCCOc1ccc(Cl)cc1C(C)(C)C,-23.7,17.0,-0.2,99.6*,-8.0
O=S(=O)(Nc1ccc(N2CCOCC2)cc1)c1c(F)cc(F)cc1Br,-25.6,16.3,.,.,-17.7
COc1cccc(-c2nc(CCl)cs2)c1,7.7,60.7*,0.2,42.8,5.7
Cc1ccc(-c2cc(C(F)F)nc(NCC3CCCO3)n2)cc1 (stereo not given),-0.4,24.1,-0.4,64.2*,9.4
COC(=O)c1ccc(-c2noc(CN(C)CC3CCCCO3)n2)cc1 (stereo not given),-7.6,-0.7,0.3,-3.4,3.8
CC(C)Cn1c(S(=O)(=O)O)nc2ccccc21,-13.1,-7.5,.,.,-0.7
Cc1ccc(-c2[nH]c(-c3ccc(Cl)cc3)nc2SCC(=O)NCC2CCCO2)cc1 (stereo not given),-18.8,13.8,0.0,69.7*,-4.8
CCc1ccc(N2C(=O)CC(NNc3nc4ccccc4s3)C2=O)cc1 (stereo not given),220.4*,-0.6,-0.2,-5.8,161.8
Nc1nnc(-c2ccc(Cl)c(Cl)c2)s1,25.6,-3.0,-0.1,4.8,7.8
O=C(CN1CCN(C2CCCCC2)CC1)NCCC1=CCCCC1,-2.6,-6.0,-0.1,94.0*,-4.1
COc1cccc(CC2(CO)CCCN(Cc3ccc(CO)o3)C2)c1 (stereo not given),-6.2,-17.5,0.0,2.6,1.4
OCCNCCCCOc1cccc(Br)c1,0.3,18.7,-0.1,88.5*,-5.2
Cc1ccc(C(=O)N(C)c2nnc(-c3ccncc3)s2)cc1,31.9,6.6,-0.1,4.5,12.0
CCc1ccc(NC(=O)CCS(=O)(=O)c2ccc(Br)cc2)cc1,5.9,-1.0,.,.,2.1
CSc1nc(O)c(C(c2ccc(OC(C)C)cc2)c2c(O)nc(SC)[nH]c2=O)c(=O)[nH]1,-0.7,-1.3,.,.,-12.4
CN(C)c1ccc(C2CC(c3ccccc3)=Nc3nc(-c4ccccc4)cn32)cc1 (stereo not given),.,.,-0.2,90.9*,.
